According to ChEMBL document CHEMBL1124479, “N-[(arylmethoxy)phenyl] and N-[(arylmethoxy)naphthyl] sulfonamides: potent orally active leukotriene D4 antagonists of novel structure” (J Med Chem, 1989):

Legend:
Cavia porcellus [1] = assay: Inhibition of Leukotriene D4 induced bronchoconstriction when compound was administered perorally at a dose of 50 mg/kg in guinea pig; format: functional; conditions: route oral
Summary of the method: (§1)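 Single-dose screen in guinea pigs, with n animals per group. Significance versus control used a two-tailed Student's t test (p < 0.05), or one-way ANOVA with contrasts based on each treatment's difference from its own control mean.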

Cavia porcellus [2] = assay: Inhibition of ovalbumin-induced bronchoconstriction when compound was administered intraduodenally at a dose of 50 mg/kg in guinea pig; format: functional; conditions: route intraduodenal; summary of the method: as §1
Cavia porcellus [3] = assay: Inhibition of ovalbumin-induced bronchoconstriction when compound was administered perorally at a dose of 50 mg/kg in guinea pig; format: functional; conditions: route oral; summary of the method: as §1
Cavia porcellus [4] = assay: Inhibition of Leukotriene D4 induced bronchoconstriction in guinea pig by 50 mg/kg i.d.; conditions: at 50 mg/kg
Cavia porcellus [5] = assay: Inhibition of Leukotriene D4 induced bronchoconstriction when compound was administered intraduodenally at a dose of 25 mg/kg in guinea pig

Compound	inhibition (Cavia porcellus [4])	inhibition (Cavia porcellus [5])	further results
CCS(=O)(=O)Nc1ccc2ccc(OCc3ccc4ccccc4n3)cc2c1	91%	–	inhibition in vivo at 50 mg/kg (Cavia porcellus [1]): 34%; inhibition in vivo at 50 mg/kg (Cavia porcellus [2]): 20%; inhibition in vivo at 50 mg/kg (Cavia porcellus [3]): 24%
CCS(=O)(=O)Nc1cccc(OCc2ccc3ccccc3n2)c1	83%	–	inhibition in vivo at 50 mg/kg (Cavia porcellus [2]): 0%
CCCS(=O)(=O)N(c1cccc(OCc2ccc3ccccc3n2)c1)S(=O)(=O)CCC	4%	–	–
O=S(=O)(Nc1cccc(Oc2cccc3cccnc23)c1)C(F)(F)F	–	50%	–
O=C(O)CS(=O)(=O)Nc1cccc(OCc2ccc3ccccc3n2)c1	–	58%	–
CCCCS(=O)(=O)Nc1cccc(OCc2ccc3ccccc3n2)c1	30%	–	–
CCS(=O)(=O)Nc1cccc(OCc2ccc3ccccc3c2)c1	42%	–	–
CCS(=O)(=O)Nc1cccc(OCc2nc3ccccc3n2C)c1	75%	–	inhibition in vivo at 50 mg/kg (Cavia porcellus [2]): 16%
Cc1ccc(S(=O)(=O)Nc2cccc(SCc3ccc4ccccc4n3)c2)cc1	–	10%	–
CS(=O)(=O)Nc1ccc([N+](=O)[O-])cc1OCc1ccc2ccccc2n1	–	28%	–
O=S(=O)(Nc1cccc(OCc2ccc3ccccc3n2)c1)c1ccc(C(F)(F)F)cc1	–	46%	–
CCCCS(=O)(=O)Nc1ccc2ccc(OCc3ccc4ccccc4n3)cc2c1	51%	–	–
O=S(=O)(Nc1ccccc1SCc1ccc2ccccc2n1)C(F)(F)F	–	-5%	–
CCS(=O)(=O)Nc1cccc2ccc(OCc3ccc4ccccc4n3)cc12	-6%	–	–
O=S(=O)(Nc1ccc(OCc2ccc3ccccc3n2)cc1)C(F)(F)F	–	28%	–
O=C1CS(=O)(=O)Nc2cc(OCc3ccc4ccccc4n3)ccc21	–	78%	inhibition in vivo at 50 mg/kg (Cavia porcellus [1]): 3%
O=S(=O)(Nc1cccc(Oc2ccccn2)c1)C(F)(F)F	–	11%	–
CCCS(=O)(=O)Nc1cccc(OCc2nc3ccccc3n2C)c1	37%	–	inhibition in vivo at 50 mg/kg (Cavia porcellus [1]): 36%; inhibition in vivo at 50 mg/kg (Cavia porcellus [2]): 31%; inhibition in vivo at 50 mg/kg (Cavia porcellus [3]): 17%

Compound	inhibition (Cavia porcellus [4])	inhibition (Cavia porcellus [5])	further results
COC(=O)CS(=O)(=O)Nc1cccc(OCc2ccc3ccccc3n2)c1	–	69%	–
O=S(=O)(Nc1cccc(OCc2csc3ccccc23)c1)C(F)(F)F	–	13%	–
CCCCS(=O)(=O)Nc1cccc(OCc2nc3ccccc3n2C)c1	2%	–	inhibition in vivo at 50 mg/kg (Cavia porcellus [2]): 8%
CCS(=O)(=O)N(C)c1ccc2ccc(OCc3ccc4ccccc4n3)cc2c1	37%	–	–
O=S(=O)(NCCc1cccc(OCc2ccc3ccccc3n2)c1)C(F)(F)F	–	14%	–
CN(C)S(=O)(=O)Nc1cccc(OCc2ccc3ccccc3n2)c1	–	11%	–
CCCS(=O)(=O)N(c1cccc(OCc2nc3ccccc3s2)c1)S(=O)(=O)CCC	38%	–	–
CCS(=O)(=O)Nc1ccc2ccc(OCc3nc4ccccc4s3)cc2c1	27%	–	–
CCS(=O)(=O)Nc1cccc(OCc2cc3ccccc3s2)c1	–	13%	inhibition in vivo at 50 mg/kg (Cavia porcellus [2]): 4%
O=S(=O)(Nc1cccc(OCc2nc3ccccc3s2)c1)C(F)(F)F	–	94%	–
O=C(O)c1ccc(S(=O)(=O)Nc2cccc(OCc3ccc4ccccc4n3)c2)cc1	–	0%	–
CS(=O)(=O)Nc1cccc(OCc2nc3ccccc3s2)c1	60%	–	inhibition in vivo at 50 mg/kg (Cavia porcellus [2]): 44%
CCCS(=O)(=O)Nc1cccc(OCc2nc3ccccc3s2)c1	48%	–	inhibition in vivo at 50 mg/kg (Cavia porcellus [2]): 18%
CS(=O)(=O)Nc1ccc2ccc(OCc3ccc4ccccc4n3)cc2c1	68%	–	–
O=S(=O)(CC(F)(F)F)Nc1cccc(OCc2ccc3ccccc3n2)c1	–	100%	–
CCS(=O)(=O)Nc1ccc2ccc(OCc3ccc4ccccc4c3)cc2c1	28%	–	–
O=S(=O)(Nc1ccccc1OCc1ccc2ccccc2n1)C(F)(F)F	–	24%	–
CCCCS(=O)(=O)Nc1cccc(OCc2nc3ccccc3s2)c1	56%	–	inhibition in vivo at 50 mg/kg (Cavia porcellus [2]): 16%
